Source: publication PMC6376552 (Antiviral Chemistry & Chemotherapy, 2019)
Read-outs that look alike come from different tables or passages of the source.

What was measured:
Type in all cases: cell-based
HIV-1 (IIIB strain) = assay: MT-4 antiviral cytoprotection assay, five-day multi-cycle, wild type HIV-1; conditions: for SI (selectivity index): CC50/EC50 ratio, MT-4; for SI (selectivity index) / anti-HIV activity in words: wild type; for anti-HIV activity in words: MT-4 cells
Summary of the method: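 MT-4 cells were pre-infected with a fresh 1:250 dilution of concentrated HIV-1 IIIB stock, or mock-infected for cytotoxicity. Test compound was serially diluted 1:3 in DMSO, then 200-fold into RPMI with 10% FBS and 1% P/S. Controls were no-drug and 5 µM AZT. After 5 days at 37°C, viability was read by CellTiter-Glo luminescence. EC50/CC50 were taken as 50% signal decrease from sigmoidal fits; SI = CC50/EC50.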

[1] = system: HIV-1 encoding RT mutation K103N; assay: MT-4 antiviral assay against HIV-1 encoding RT mutation K103N; conditions: Human immunodeficiency virus 1, MT4, read-out: EC50 K103N
[2] = system: HIV-1 encoding RT mutation Y181C; assay: MT-4 antiviral assay against HIV-1 encoding RT mutation Y181C; conditions: Human immunodeficiency virus 1, MT4, read-out: EC50 Y181C
MT-4 cytotoxicity assay = conditions: human, MT-4 cells (mock-infected), CC50, MT-4 cell line, n = 3
MT-4 cells = assay: MT-4 cytotoxicity assay; conditions: MT-4 cell line, n = 3
[3] = Human immunodeficiency virus 1, IIIB, MT4, read-out: EC50 w.t.

| Molecule | SI (selectivity index) (HIV-1 (IIIB strain)) | EC50 (HIV-1 (IIIB strain); [3]) [nM] | EC50 [1] [nM] | EC50 [2] [nM] | CC50 at 5 days (MT-4 cytotoxicity assay) [nM] | anti-HIV activity in words (HIV-1 (IIIB strain)) | EC50 (HIV-1 (IIIB strain); read-out: EC50 w.t., MT-4 cell line, HIV-1 IIIB wild type, n = 3) [nM] | CC50 (MT-4 cells) [nM] |
| --- | --- | --- | --- | --- | --- | --- | --- | --- |
| COc1cc(F)c(Nc2cc(Cl)nc(Nc3ccc(C#N)cc3)n2)c(F)c1 [Compound 29, 4-((4-chloro-6-((2,6-difluoro-4-methoxyphenyl)amino)pyrimidin-2-yl)amino)benzonitrile] | 2667 | 6 | 204 | 651 | 16000 |  |  |  |
| N#Cc1ccc(Nc2cc(N)nc(C(=O)c3c(F)cc(F)cc3F)n2)cc1 [Compound 12, 4-((6-amino-2–(2,4,6-trifluorobenzoyl)pyrimidin-4-yl)amino)benzonitrile] | 24.3 | 1730 |  |  | 42000 | micromolar range |  |  |
| Cc1cc(C(=O)c2c(F)cc(F)cc2F)nc(Nc2ccc(C#N)cc2)n1 [Compound 18, 4-((4-methyl-6–(2,4,6-trifluorobenzoyl)pyrimidin-2-yl)amino)benzonitrile] |  | 160 |  |  | 57100 |  |  |  |
| Cc1cc(C#N)cc(C)c1Oc1nc(Nc2ccc(C#N)cc2)nc(N)c1Br [ETR, etravirine, reference compound] | 2940 | 2 | 2 | 12 | 5880 |  |  |  |
| COc1cc(F)c(Oc2cc(OC)nc(Nc3ccc(C#N)cc3)n2)c(F)c1 [Compound 31, 4-((4–(2,6-difluoro-4-methoxyphenoxy)-6-methoxypyrimidin-2-yl)amino)benzonitrile] | 832 | 19 | 444 | 4370 | 15800 |  |  |  |
| O=C1Nc2ccc(Cl)cc2[C@@](C#CC2CC2)(C(F)(F)F)O1 [EFV, efavirenz, reference compound] |  |  | 101 | 5 | 20600 |  |  |  |
| 4-((4-amino-6–(2,6-difluoro-4-methoxybenzoyl)pyrimidin-2-yl)amino)benzonitrile [Compound 15] |  |  |  |  |  | micromolar range | 2200 | 7700 |
| COc1cc(C(=O)c2c(F)cc(F)cc2F)nc(Nc2ccc(C#N)cc2)n1 [Compound 22, 4-((4-methoxy-6–(2,4,6-trifluorobenzoyl)pyrimidin-2-yl)amino)benzonitrile] | 19.4 | 473 |  |  | 9160 |  |  |  |
| N#Cc1ccc(Nc2nc(Cl)cc(Oc3c(F)cc(F)cc3F)n2)cc1 [Compound 28, 4-((4-chloro-6–(2,4,6-trifluorophenoxy)pyrimidin-2-yl)amino)benzonitrile] | 264 | 53 | 657 | 2530 | 14000 |  |  |  |
| COc1cc(F)c(C(=O)c2nc(N)cc(Nc3ccc(C#N)cc3)n2)c(F)c1 [Compound 11, 4-((6-amino-2–(2,6-difluoro-4-methoxybenzoyl)pyrimidin-4-yl)amino)benzonitrile] | 7.14 | 874 |  |  | 6240 | micromolar range |  |  |
| N#Cc1ccc(Nc2nc(N)cc(C(=O)c3c(F)cc(F)cc3F)n2)cc1 [Compound 14, 4-((4-amino-6–(2,4,6-trifluorobenzoyl)pyrimidin-2-yl)amino)benzonitrile] | 935 | 26 | 1700 | 3900 | 24300 | low nanomolar activities |  |  |
| COc1cc(F)c(C(=O)c2cc(N)nc(Nc3ccc(C#N)cc3)n2)c(F)c1 [Compound 13, 4-((4-amino-6–(2,6-difluoro-4-methoxybenzoyl)pyrimidin-2-yl)amino)benzonitrile] | 4900 | 4 | 226 | 797 | 19600 | low nanomolar activities |  |  |
| N#Cc1ccc(Nc2nc(Cl)cc(Nc3c(F)cc(F)cc3F)n2)cc1 [Compound 30, 4-((4-chloro-6-((2,4,6-trifluorophenyl)amino)pyrimidin-2-yl)amino)benzonitrile] | 378 | 27 | 1020 | 2000 | 10200 |  |  |  |
| COc1cc(F)c(Oc2cc(Cl)nc(Nc3ccc(C#N)cc3)n2)c(F)c1 [Compound 27, 4-((4-chloro-6–(2,6-difluoro-4-methoxyphenoxy)pyrimidin-2-yl)amino)benzonitrile] | 847 | 19 | 413 | 1640 | 16100 |  |  |  |
| N#Cc1ccc(Nc2cc(C(=O)c3c(F)cc(F)cc3F)nc(N)n2)cc1 [Compound 16, 4-((2-amino-6–(2,4,6-trifluorobenzoyl)pyrimidin-4-yl)amino)benzonitrile] | 0.025 | 40000 |  |  | 981 | micromolar range |  |  |
| N#Cc1ccc(Nc2nc(N)cc(Oc3c(F)cc(F)cc3F)n2)cc1 [Compound 36, 4-((4-amino-6–(2,4,6-trifluorophenoxy)pyrimidin-2-yl)amino)benzonitrile] | 293 | 67 | 67 | 6660 | 19600 |  |  |  |
| COc1cc(F)c(Nc2cc(OC)nc(Nc3ccc(C#N)cc3)n2)c(F)c1 [Compound 33, 4-((4-((2,6-difluoro-4-methoxyphenyl)amino)-6-methoxypyrimidin-2-yl)amino)benzonitrile] | 5571 | 7 |  |  | 39000 |  |  |  |
| N#Cc1ccc(Nc2nc(N)cc(Nc3c(F)cc(F)cc3F)n2)cc1 [Compound 38, 4-((4-amino-6-((2,4,6-trifluorophenyl)amino)pyrimidin-2-yl)amino)benzonitrile] | 1289 | 27 | 1650 | 13700 | 34800 |  |  |  |
| COc1cc(F)c(Oc2cc(N)nc(Nc3ccc(C#N)cc3)n2)c(F)c1 [Compound 35, 4-((4-amino-6–(2,6-difluoro-4-methoxyphenoxy)pyrimidin-2-yl)amino)benzonitrile] | 10,850 | 2 | 36 | 637 | 21700 |  |  |  |
| COc1cc(Nc2c(F)cc(F)cc2F)nc(Nc2ccc(C#N)cc2)n1 [Compound 34, 4-((4-methoxy-6-((2,4,6-trifluorophenyl)amino)pyrimidin-2-yl)amino)benzonitrile] | 454 | 22 | 1210 | 2020 | 9990 |  |  |  |
| COc1cc(Oc2c(F)cc(F)cc2F)nc(Nc2ccc(C#N)cc2)n1 [Compound 32, 4-((4-methoxy-6–(2,4,6-trifluorophenoxy)pyrimidin-2-yl)amino)benzonitrile] | 926 | 54 | 560 | 7700 | 50000 |  |  |  |
| COc1cc(F)c(Nc2cc(N)nc(Nc3ccc(C#N)cc3)n2)c(F)c1 [Compound 37, 4-((4-amino-6-((2,6-difluoro-4-methoxyphenyl)amino)pyrimidin-2-yl)amino)benzonitrile] | 5733 | 3 | 62 | 437 | 17200 |  |  |  |
